Data: ChEMBL document CHEMBL1142626, “Insecticidal and mutagenic evaluation of two annonaceous acetogenins” (J Nat Prod, 2000)

Experiments:
Myzus persicae [1] = test: Antifeedant effect against Myzus persicae assessed as inhibition index at 100 ug/cm2 relative to control; format: functional; design: scale not given: the % may be the effect or the level left
Outline: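 Choice settling test on apterous adult M. persicae: 20 boxes of 10 aphids per treatment. Settling inhibition %SI = [1 − (%aphids on treated/%aphids on control surface)] × 100.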

Salmonella typhimurium [2] = test: Mutagenic activity in Salmonella Typhimurium TA100 assessed as number of revertants at 100 ug/plate in presence of Wistar rat S9 liver homogenate; format: toxicity, organism-based, Liver S9 fraction; details: salmonella enterica subsp. enterica serovar typhimurium
Outline: (§1)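 Salmonella/microsome plate test, with or without S9 from livers of male Wistar rats (~200 g). Strain markers and spontaneous revertant counts were routinely verified. Revertants are reported as mean ± standard error of triplicate plates. Strain-specific positive controls were used, with 2-aminoanthracene for all strains when S9 was present.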

[3] = test system: Leptinotarsa decemlineata; test: Antifeedant effect against Leptinotarsa decemlineata assessed as feeding reduction at 10 ug/cm2; format: functional, organism-based
Outline: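 Choice test on leaf disks using adult L. decemlineata or newly emerged fifth-instar S. littoralis larvae. Five to 10 plates per treatment, three insects each. Uneaten leaf-disk area was measured by scanner. %FR = [1 − (treatment/control consumption)] × 100 per arena. Where FR exceeded 50%, EC50 was taken from linear regression of %FR on log dose.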

Spodoptera littoralis [4] = test: Antifeedant effect against Spodoptera littoralis L6 larvae assessed as relative consumption rate at 10 ug, po after 72 hrs; format: functional
Outline: (§2)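 Preweighed, newly emerged S. littoralis L6 larvae (20 per experiment) were orally cannulated with 10 µg in 2 µL DMSO; controls got solvent alone. Relative consumption and growth rates were calculated at 72 h on a dry-weight basis. Log-transformed weights were analysed by ANOVA with LSD tests.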

Spodoptera littoralis [5] = test: Antifeedant effect against Spodoptera littoralis L6 larvae assessed as relative growth rate at 10 ug, po after 72 hrs; format: functional; outline: as §2
[6] = test system: Leptinotarsa decemlineata; test: Insecticidal activity against Leptinotarsa decemlineata assessed as mortality at 5 ug by hemolymph injection after 72 hrs; format: functional
Outline: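 Adult L. decemlineata (20 beetles) were injected with 5 µg in DMSO through the metepimeron suture of the thorax. Beetles were kept on potato leaves. Symptoms and mortality were recorded up to 3 days, analysed by contingency tables and Abbott-corrected.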

Myzus persicae [7] = test: Insecticidal activity against Myzus persicae assessed as increase in mortality at 100 ug/cm2 observed daily for 4 days; format: functional, organism-based
Outline: (§3)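 No-choice test: 20 boxes, each with five same-age apterous adult M. persicae (100 insects). Nymphs produced in the first 48 h were separated from adults and kept in similarly treated boxes. Both were observed daily for 4 days for mortality. Analysed by contingency tables and LSD test.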

Myzus persicae [8] = test: Insecticidal activity against Myzus persicae assessed as increase in mortality at 50 ug/cm2 observed daily for 4 days; format: functional, organism-based; outline: as §3
Salmonella typhimurium [9] = test: Mutagenic activity in Salmonella Typhimurium TA98 assessed as number of revertants at 0.1 ug/plate in absence of Wistar rat S9 liver homogenate; format: toxicity, organism-based; details: salmonella enterica subsp. enterica serovar typhimurium; outline: as §1
Salmonella typhimurium [10] = test: Mutagenic activity in Salmonella Typhimurium TA98 assessed as number of revertants at 1 ug/plate in absence of Wistar rat S9 liver homogenate; format: toxicity, organism-based; details: salmonella enterica subsp. enterica serovar typhimurium; outline: as §1
Salmonella typhimurium [11] = test: Mutagenic activity in Salmonella Typhimurium TA98 assessed as number of revertants at 10 ug/plate in absence of Wistar rat S9 liver homogenate; format: toxicity, organism-based; details: salmonella enterica subsp. enterica serovar typhimurium; outline: as §1
Salmonella typhimurium [12] = test: Mutagenic activity in Salmonella Typhimurium TA98 assessed as number of revertants at 20 ug/plate in absence of Wistar rat S9 liver homogenate; format: toxicity, organism-based; details: salmonella enterica subsp. enterica serovar typhimurium
Outline: (§4)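 Salmonella/microsome plate test (Ames) in strain TA98, with genetic markers and spontaneous revertant counts verified routinely. Run with and without S9 mix, the S9 being liver postmitochondrial supernatant from male Wistar rats of about 200 g. Doses ran from 0.01 to 100 µg/plate. Revertants are the mean of triplicate plates with standard error. Positive controls were 0.5 µg 4-nitroquinoline-N-oxide without S9 and 15 µg 2-aminoanthracene with S9.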

Salmonella typhimurium [13] = test: Mutagenic activity in Salmonella Typhimurium TA98 assessed as number of revertants at 50 ug/plate in absence of Wistar rat S9 liver homogenate; format: toxicity, organism-based; details: salmonella enterica subsp. enterica serovar typhimurium; outline: as §4
Salmonella typhimurium [14] = test: Mutagenic activity in Salmonella Typhimurium TA98 assessed as number of revertants at 100 ug/plate in absence of Wistar rat S9 liver homogenate; format: toxicity, organism-based; details: salmonella enterica subsp. enterica serovar typhimurium; outline: as §4
Salmonella typhimurium [15] = test: Mutagenic activity in Salmonella Typhimurium TA98 assessed as number of revertants at 0.01 ug/plate in presence of Wistar rat S9 liver homogenate; format: toxicity, organism-based, Liver S9 fraction; details: salmonella enterica subsp. enterica serovar typhimurium; outline: as §1
Salmonella typhimurium [16] = test: Mutagenic activity in Salmonella Typhimurium TA98 assessed as number of revertants at 0.1 ug/plate in presence of Wistar rat S9 liver homogenate; format: toxicity, organism-based, Liver S9 fraction; details: salmonella enterica subsp. enterica serovar typhimurium; outline: as §1
Salmonella typhimurium [17] = test: Mutagenic activity in Salmonella Typhimurium TA98 assessed as number of revertants at 1 ug/plate in presence of Wistar rat S9 liver homogenate; format: toxicity, organism-based, Liver S9 fraction; details: salmonella enterica subsp. enterica serovar typhimurium; outline: as §1
Salmonella typhimurium [18] = test: Mutagenic activity in Salmonella Typhimurium TA98 assessed as number of revertants at 10 ug/plate in presence of Wistar rat S9 liver homogenate; format: toxicity, organism-based, Liver S9 fraction; details: salmonella enterica subsp. enterica serovar typhimurium; outline: as §1
Salmonella typhimurium [19] = test: Mutagenic activity in Salmonella Typhimurium TA98 assessed as number of revertants at 20 ug/plate in presence of Wistar rat S9 liver homogenate; format: toxicity, organism-based, Liver S9 fraction; details: salmonella enterica subsp. enterica serovar typhimurium; outline: as §4
Salmonella typhimurium [20] = test: Mutagenic activity in Salmonella Typhimurium TA98 assessed as number of revertants at 50 ug/plate in presence of Wistar rat S9 liver homogenate; format: toxicity, organism-based, Liver S9 fraction; details: salmonella enterica subsp. enterica serovar typhimurium; outline: as §4
Salmonella typhimurium [21] = test: Mutagenic activity in Salmonella Typhimurium TA98 assessed as number of revertants at 100 ug/plate in presence of Wistar rat S9 liver homogenate; format: toxicity, organism-based, Liver S9 fraction; details: salmonella enterica subsp. enterica serovar typhimurium; outline: as §4
Salmonella typhimurium [22] = test: Mutagenic activity in Salmonella Typhimurium TA100 assessed as number of revertants at 0.01 ug/plate in absence of Wistar rat S9 liver homogenate; format: toxicity, organism-based; details: salmonella enterica subsp. enterica serovar typhimurium; outline: as §1
Salmonella typhimurium [23] = test: Mutagenic activity in Salmonella Typhimurium TA100 assessed as number of revertants at 0.1 ug/plate in absence of Wistar rat S9 liver homogenate; format: toxicity, organism-based; details: salmonella enterica subsp. enterica serovar typhimurium; outline: as §1
Salmonella typhimurium [24] = test: Mutagenic activity in Salmonella Typhimurium TA100 assessed as number of revertants at 1 ug/plate in absence of Wistar rat S9 liver homogenate; format: toxicity, organism-based; details: salmonella enterica subsp. enterica serovar typhimurium; outline: as §1

CCCCCC[C@H](O)CCC[C@H](O)[C@H]1CC[C@H]([C@H]2CC[C@H]([C@H](O)CCCCCCCCCCCCC3=C[C@H](C)OC3=O)O2)O1 [SQUAMOCIN]
Activity (Myzus persicae [1]): <40% | Activity (Salmonella typhimurium [2]): 102 | Activity [3]: Toxic | Activity (Spodoptera littoralis [4]): 20.35 mg | Activity (Spodoptera littoralis [5]): 3.36 mg | Activity [6]: 92.18% | Activity (Myzus persicae [7]): Non-toxic | Activity (Myzus persicae [8]): Non-toxic | Activity (Salmonella typhimurium [9]): 25 | Activity (Salmonella typhimurium [10]): 26 | Activity (Salmonella typhimurium [11]): 18 | Activity (Salmonella typhimurium [12]): 13 | Activity (Salmonella typhimurium [13]): 10 | Activity (Salmonella typhimurium [14]): 6 | Activity (Salmonella typhimurium [15]): 36 | Activity (Salmonella typhimurium [16]): 39 | Activity (Salmonella typhimurium [17]): 39 | Activity (Salmonella typhimurium [18]): 41 | Activity (Salmonella typhimurium [19]): 43 | Activity (Salmonella typhimurium [20]): 36 | Activity (Salmonella typhimurium [21]): 31 | Activity (Salmonella typhimurium [22]): 154 | Activity (Salmonella typhimurium [23]): 140 | Activity (Salmonella typhimurium [24]): 114
